Source: PubChem BioAssay (several laboratories)
Jurkat NFkB inh: inhibitors of induced NF-kB luciferase reporter, primary screen, TCR NF-kB activation inhibitor project, cell-based, luminescence, uHTS. Jurkat, PMA/ionomycin-induced NF-kB luciferase reporter. inhibition, % at 4 µM. hit rate 0.53% among 330,000; in the data active means inhibition above about 50%
GalR3 antag: GalR3 antagonists in HEK293 cells, primary screen, cell-based, fluorescence readout | AID 651719, 2012 | inhibition, % at 3 µM | Galanin receptor type 3 (Homo sapiens), O60755 | hit rate 0.44% among 360,000 | HEK293 GalR3-CNG cAMP membrane potential fluorescence; galR3 body fused to GalR1 C-terminus;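 active means inhibition above the screen-wide average plus 3 SD, cut at about 13% in these data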;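 further: forskolin and galanin both at EC90 stimulate the cells; cAMP rise reported by CNG channel membrane potential dye signal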
Target sequence (O60755 1-299 limits assumed): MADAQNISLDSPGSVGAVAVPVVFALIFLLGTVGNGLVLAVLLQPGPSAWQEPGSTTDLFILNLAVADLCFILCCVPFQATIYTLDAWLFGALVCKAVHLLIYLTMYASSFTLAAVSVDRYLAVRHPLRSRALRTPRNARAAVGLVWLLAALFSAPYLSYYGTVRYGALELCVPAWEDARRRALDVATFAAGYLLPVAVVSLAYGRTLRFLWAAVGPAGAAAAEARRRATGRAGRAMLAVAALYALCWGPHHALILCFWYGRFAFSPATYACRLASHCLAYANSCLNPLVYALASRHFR
NR2E3 ag-1: NR2E3 agonists in two-hybrid cells, primary screen, cell-based, luminescence, CHO-S, Gal4-NCOR/VP16-NR2E3; luciferase; inhibition of corepressor binding, % at 3.98 µM; hit rate 0.35% among 360,000; AID 602229, 2012;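 active means inhibition above the mean of all tested compounds plus 3 SD, cut at about 70% in these data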;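 further: higher means lower luciferase signal from less NR2E3 corepressor binding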
Target sequence (Q9Y5X4 whole entry, looked up, the tested form may be a part): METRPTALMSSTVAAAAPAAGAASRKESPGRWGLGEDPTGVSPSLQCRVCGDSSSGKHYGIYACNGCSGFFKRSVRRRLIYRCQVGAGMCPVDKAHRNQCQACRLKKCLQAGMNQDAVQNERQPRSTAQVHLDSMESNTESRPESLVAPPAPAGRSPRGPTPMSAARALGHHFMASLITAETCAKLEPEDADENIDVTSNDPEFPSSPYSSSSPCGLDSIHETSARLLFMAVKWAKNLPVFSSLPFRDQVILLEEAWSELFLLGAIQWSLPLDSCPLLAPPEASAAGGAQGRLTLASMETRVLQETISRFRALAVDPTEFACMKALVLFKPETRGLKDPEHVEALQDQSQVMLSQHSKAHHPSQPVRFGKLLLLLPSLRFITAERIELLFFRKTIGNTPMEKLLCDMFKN
697 NFkB inh: inhibitors of PMA/ionomycin-induced NF-kB reporter, 697 cells, primary screen, B-cell NF-kB inhibitor project, cell-based, luminescence, uHTS. inhibition, % at 4 µM. hit rate 0.33% among 330,000. 697 B-cell NF-kB luciferase reporter, 16 h; in the data active means inhibition above about 35%
NR2E3 ag-2: inhibitors of NR2E3-RetCOR corepressor binding, primary screen, NR2E3 agonist project, biochemical, TR-FRET, GST-NR2E3, biotin-RetCOR; AID 2300, 2010; hit rate 0.12% among 320,000; 1536-well; inhibition of corepressor binding, % at 4.78 µM;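 active means percent inhibition above the cutoff of mean plus 3 SD of all tested compounds, set per screening campaign, cut at about 20% in these data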
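Material: NR2E3–RetCOR corepressor complex / Amount: 1.35 nM GST-NR2E3 / Medium: Tris pH 7.5 / Compound: single nominal compound dose of 4.8 µM / Incubation: 5 h at 4 °C / Technique: TR-FRET, Eu(K)-anti-GST donor, streptavidin-D2 acceptor, ex 340, em 617/671 nm / Read-out basis: percent loss of FRET ratio relative to control wells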
Gli-Sufu antag: Gli-Sufu pathway antagonists, primary screen, luciferase luminescence, Sufu-KO-LIGHT cells, uHTS. Sufu-KO-LIGHT fibroblasts, Gli luciferase reporter luminescence. hit rate 0.74% among 340,000. inhibition, % at 5 µM;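 active means inhibition above about 55%, limit read from the data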
Gli antag conf: Gli-SUFU pathway antagonists, confirmation, single concentration, luciferase luminescence, Sufu-KO-LIGHT cells; shares compounds with Gli-Sufu antag; Gli luciferase reporter; inhibition, % at 5 µM; hit rate 40% among 2,500;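 active means mean inhibition at 5 µM reaching about 45%, limit read from the data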
SufuKO cytotox: cytotoxicity in Sufu-KO-LIGHT cells, confirmation, cytotoxicity control for Gli-SUFU antagonist project, cell-based, ATP luminescence, single concentration; shares compounds with Gli-Sufu antag; cytotoxicity, % at 5 µM; hit rate 32% among 2,500;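 active means mean cytotoxicity at 5 µM above about 25%, limit read from the data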;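 further: cells exposed to compound overnight for roughly 16 to 18 hours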
Wnt3a cs: Wnt3a reporter signal inhibition, confirmation, counter-screen for Gli-SUFU antagonist project, Wnt-LIGHT cells, luminescence, single concentration. shares compounds with Gli-Sufu antag. Wnt3a-driven luciferase reporter. inhibition, % at 6.25 µM. hit rate 20% among 2,500. AID 651995, 2013;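 active means mean inhibition above about 25%, limit read from the data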
NR2E3 ag confirm: NR2E3 agonist confirmation in cells, cell-based, luminescence, CHO-S two-hybrid; inhibition, % at 3.98 µM; shares compounds with NR2E3 ag-1; AID 624378, 2012; hit rate 51% among 2,300; CHO-S mammalian two-hybrid NR2E3-NCOR, luciferase luminescence;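 active means average inhibition above a cutoff equal to the mean inhibition of all tested compounds plus one SD, cut at about 70% in these data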
GAL4-VP16 luc: GAL4-VP16 reporter modulators, confirmation, counter-screen for NR2E3 agonist project, cell-based, luminescence, CHO-S, high throughput | shares compounds with NR2E3 ag-1 | CHO-S GAL4-VP16 luciferase reporter | inhibition, % at 3.98 µM | hit rate 29% among 2,300;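 active means mean inhibition above a cutoff equal to the average over all tested compounds plus one standard deviation, cut at about 70% in these data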;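 further: luciferase from a UAS reporter driven by GAL4-VP16 transactivation; higher means less reporter light so more repression of VP16 activity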
Large screens that a line does not name were inactive (follow-up assays come after a bar, where shown). A selection: hits, their analogues and other compounds. The true share with any hit is near 1.8%.

Cc1ccc2cc3cc(C(=O)NCCC(C)C)oc3nc2c1	none
O=C(OCC(=O)N1CCCCCC1)c1ccccc1Br	none
O=C1Nc2ccccc2C1Cc1ccccc1 (stereo not drawn)	none
CSc1cccc(NS(=O)(=O)c2ccc3c(c2)CCN3C(C)=O)c1	NR2E3 ag-1 72.3, Gli-Sufu antag 71.0 | Gli antag conf 60.1 | SufuKO cytotox 29.5 | Wnt3a cs 27.1 | NR2E3 ag confirm 84.5 | GAL4-VP16 luc 77.2
COc1ccc(F)cc1-c1cc(NC=O)c2ncc(-c3cc(OC)c(OC)c(OC)c3)n2c1	none (no result: Jurkat NFkB inh, 697 NFkB inh, NR2E3 ag-2, Gli-Sufu antag)
O=[N+]([O-])c1ccc(N2CCN(C(=S)NCc3ccc(Cl)cc3)CC2)cc1	Gli-Sufu antag 57.8 | Gli antag conf inactive | SufuKO cytotox inactive | Wnt3a cs inactive | NR2E3 ag confirm 90.7 | GAL4-VP16 luc inactive
CCN(CC)c1ccc(/C=N/NC(=S)NC)c(O)c1	Gli-Sufu antag 84.4 | Gli antag conf inactive | SufuKO cytotox inactive | Wnt3a cs inactive | NR2E3 ag confirm inactive | GAL4-VP16 luc inactive
COC(=O)C1(CC2CC(c3ccccc3)=NO2)CCN(C(=O)OC(C)(C)C)CC1 (stereo not drawn)	none
C#CC[N+](C)(C)CCCCCCCCCC	Gli-Sufu antag 56 | Gli antag conf 58 | SufuKO cytotox 37 | Wnt3a cs 48
Cn1nccc1C(=O)N1CCCC(C(=O)c2cccc3ccccc23)C1 (stereo not drawn)	Gli-Sufu antag 72 | Gli antag conf inactive | SufuKO cytotox inactive | Wnt3a cs inactive
Cc1nn(Cc2ccc(C(=O)NC(C)(C)C)o2)c(C)c1Br	none | NR2E3 ag confirm inactive | GAL4-VP16 luc inactive
CCOC(=O)C(NC(=O)c1cccnc1)(Nc1cccc(C)n1)C(F)(F)F (stereo not drawn)	none
CN(C)S(=O)(=O)c1ccc2oc(SCC(=O)c3c(N)n(C4CC4)c(=O)[nH]c3=O)nc2c1	none
COCCC1CCCCN1C(=O)c1cc(COc2ccc(-n3cncn3)cc2)on1 (stereo not drawn)	NR2E3 ag-1 104.7, Gli-Sufu antag 58.1 | Gli antag conf 67.5 | SufuKO cytotox inactive | Wnt3a cs 39.9 | NR2E3 ag confirm 94.6 | GAL4-VP16 luc 78.9
CCOC(=O)C1(Cc2ccc(OC)cc2)CCN(S(C)(=O)=O)CC1	none
CCN(Cc1ccccc1)C(=O)COC(=O)c1cc(S(=O)(=O)Nc2ccccc2OC)ccc1O	Gli-Sufu antag 58 (no result: NR2E3 ag-2) | Gli antag conf inactive | SufuKO cytotox inactive | Wnt3a cs inactive
Cc1ccc(C)c(S(=O)(=O)N2CCN(C(=O)C3CCN(c4ncnc5sc(C)c(C)c45)CC3)CC2)c1	NR2E3 ag-1 78.1, Gli-Sufu antag 73.0 | Gli antag conf inactive | SufuKO cytotox inactive | Wnt3a cs inactive | NR2E3 ag confirm inactive | GAL4-VP16 luc inactive
COc1cc(CN(C)CC2CCCN(CCc3ccc(F)cc3)C2)c(Cl)cc1O (stereo not drawn)	Gli-Sufu antag 55 | Gli antag conf inactive | SufuKO cytotox inactive | Wnt3a cs inactive
Cc1cc(C(=O)COc2cccnc2[N+](=O)[O-])c(C)n1Cc1cccs1	Gli-Sufu antag 70.9 | Gli antag conf inactive | SufuKO cytotox inactive | Wnt3a cs 49.1 | NR2E3 ag confirm 73.2 | GAL4-VP16 luc inactive
COc1ccc(OC)c(S(=O)(=O)N2CCC(C(=O)NC3CC3)CC2)c1	none
CCOC(=O)C(=O)NCC(c1cccs1)S(=O)(=O)c1ccc(C)cc1 (stereo not drawn)	none
O=C(CCNS(=O)(=O)c1ccc(OC(F)(F)F)cc1)N1CCN(C/C=C/c2ccccc2)CC1	none | NR2E3 ag confirm inactive | GAL4-VP16 luc inactive
O=C(NC(=S)N(CCc1ccccc1)CCc1ccccc1)c1ccco1	none | NR2E3 ag confirm inactive | GAL4-VP16 luc inactive
Cc1cc(Nc2cccc(F)c2)nc(NCc2ccccc2)n1	NR2E3 ag-1 83.4, Gli-Sufu antag 58.9 | Gli antag conf inactive | SufuKO cytotox inactive | Wnt3a cs inactive | NR2E3 ag confirm 91.7 | GAL4-VP16 luc inactive
CCC(=O)NC1(C(F)(F)F)C(=O)Nc2c1c(=O)[nH]c(=O)n2CC(C)C (stereo not drawn)	none
Cc1ccc(C(=O)C(C)OC(=O)Cn2[nH]c(=O)c3ccccc3c2=O)cc1C (stereo not drawn)	none
CCCc1cc(NC(=O)COC(=O)c2nccnc2N)n(-c2ccccc2)n1	none
CCCCCCCCn1c(=O)c(C(=O)OC)c(N)c2ccccc21	Gli-Sufu antag 67.5 | Gli antag conf inactive | SufuKO cytotox inactive | Wnt3a cs 27.8 | NR2E3 ag confirm 85.0 | GAL4-VP16 luc inactive
C[C@H]1CN([C@@H](C)CO)C(=O)CCCn2cc(nn2)CO[C@@H]1CN(C)S(=O)(=O)c1ccc(F)cc1	none (no result: Jurkat NFkB inh, NR2E3 ag-1, 697 NFkB inh, NR2E3 ag-2, Gli-Sufu antag)
COc1ccc(CNc2ncnc3c2[nH]c2ccccc23)cc1	none | Gli antag conf 64.0 | SufuKO cytotox inactive | Wnt3a cs inactive | NR2E3 ag confirm 89.3 | GAL4-VP16 luc 72.4
Cc1cc(C(=O)CSc2nc3ccccc3c(=O)n2C)c(C)n1Cc1ccc2c(c1)OCO2	Gli-Sufu antag 73.3 | Gli antag conf 77.8 | SufuKO cytotox 37.9 | Wnt3a cs 48.8 | NR2E3 ag confirm 94.8 | GAL4-VP16 luc 76.2
Cc1c(/C=N/NC(=O)c2ccccc2O)c2ccccn2c1C(=O)c1ccc(F)cc1	Gli-Sufu antag 79 | Gli antag conf 71 | SufuKO cytotox inactive | Wnt3a cs inactive
COC(=O)N/N=C/c1cn(CCOc2cccc(OC)c2)c2ccccc12	none
